# Pf gamet viab: kills late stage P. falciparum gametocytes; P. falciparum stage V gametocytes, ATP luminescence, 24 h; inhibition, % at 10.9 µM; actives 0.065% (n = 150,000);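 active = inhibition above the mean plus 3 SD of compounds within the control limits, set per campaign, cut at about 38% in these data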;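 note: 0% = DMSO wells and 100% = medium only without gametocytes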
# FLuc act counter: firefly luciferase counter-screen for stimulation assays; P08659; ATPlite luciferase biochemical, luminescence, 10 min; 0 = ATP-free wells, 1 = DMSO control; activation factor at 10 µM; 200,000 tested, under 10 active;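 active = luciferase activation factor, scaled between plate controls, of at least 2 with compound at 10 µM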
# Target sequence (P08659 whole entry, looked up): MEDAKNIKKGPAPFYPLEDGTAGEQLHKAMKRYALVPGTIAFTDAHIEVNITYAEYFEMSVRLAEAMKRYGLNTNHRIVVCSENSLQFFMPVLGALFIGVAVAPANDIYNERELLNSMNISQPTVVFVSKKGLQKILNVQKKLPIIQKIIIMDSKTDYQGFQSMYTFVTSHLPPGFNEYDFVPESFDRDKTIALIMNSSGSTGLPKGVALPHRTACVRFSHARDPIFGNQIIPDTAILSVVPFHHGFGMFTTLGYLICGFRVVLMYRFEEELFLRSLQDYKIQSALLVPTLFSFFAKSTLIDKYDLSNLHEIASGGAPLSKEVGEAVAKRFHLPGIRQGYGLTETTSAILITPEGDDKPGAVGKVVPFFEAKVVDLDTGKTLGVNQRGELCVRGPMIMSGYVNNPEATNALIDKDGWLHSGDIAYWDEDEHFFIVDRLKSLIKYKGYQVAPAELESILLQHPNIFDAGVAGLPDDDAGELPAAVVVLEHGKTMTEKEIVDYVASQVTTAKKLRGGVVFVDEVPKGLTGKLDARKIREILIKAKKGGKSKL
#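 test system = cell-free luciferase reagent | medium = PBS as buffer for the ATP substrate | dosing = test compounds dosed from 2 mM stocks in 100% DMSO | incubation = 10 min at ambient temperature | detection = luminescence measurement of luciferase light output | benchmarks = low control with PBS replacing ATP, high control enzyme plus ATP without compound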
# APP 5'UTR act: activates APP 5'UTR luciferase reporter; SH-SY5Y APP 5'UTR luciferase reporter, luminescence; zero percent = DMSO vehicle wells; activation, % at 2 µM; actives 1% (n = 190,000);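 active = activation above a set limit, based on mean plus 3 SD of controls, cut at about 140% in these data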
# FLuc inhib CS: counter-screen for luciferase assay inhibitors: firefly luciferase inhibition. ATPLite firefly luciferase biochemical luminescence, 10 min. P08659. inhibition, % at 10 µM. actives 1.5% (n = 200,000);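 active = inhibition above about 50% when tested at 10 µM, limit read from the data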
# STAT1 activator: increases IFN-gamma driven STAT1 reporter signal; AID 932; activation (% of control), % at 5.5 µM; NIH 3T3 STAT1-luciferase reporter, luminescence; 100% = IFN-gamma alone, no compound; actives 2.6% (n = 200,000);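 active = activation above the screen-wide mean activation plus 3 SD, cut at about 130% in these data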;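 note: raw ratio to IFN-gamma control signal so 100% means no change and 0% no light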
# NF-kB neuron act: NF-kB expression increase, human neuronal cells. fold change at 12.5 µM. actives 1.6% (n = 190,000). AID 1239. NF-kB reporter expression; active compounds read high; in the data active = fold change above about 3.3
# Active calls of the source: *; . = no result shown. In the library only some 3.5% were active in any assay of this set; here they are far more common.
SMILES,Pf gamet viab,FLuc act counter,APP 5'UTR act,FLuc inhib CS,STAT1 activator,NF-kB neuron act
CC(=C/c1ccco1)/C=N/N1CCN(c2ccccc2)CC1,-1.0,0.9,65.7,11.8,128.4,3.85*
Cc1ccc2nc(NC(=O)c3ccccn3)sc2c1,16.0,0,-22.1,95.3*,18.6,1.24
Cc1ccc([N+](=O)[O-])cc1NC(=O)C[n+]1ccccc1,3.5,1.1,9.3,-7.1,96.2,1.24
CN(CC(=O)Nn1cnnc1)S(=O)(=O)c1ccc(Br)cc1,.,1,-12.6,-4.4,100.8,0.93
CCOC(=O)c1c(NC(=O)COC)sc(C(C)=O)c1C,.,1,-3.9,-2.0,98.2,1.21
Cc1ccc([C@@H]2[C@@H]3C(=O)N(C)C(=O)[C@@H]3[C@]3(C)C(=O)N(Cc4ccc(-c5ccccc5)cc4)CC(=O)N23)o1,-37.3,.,.,.,.,.
Cc1ccc2nc(-c3ccc4c(c3)NC(=O)CO4)cn2c1,1.6,.,.,.,.,.
O=C(Nc1nc2c(s1)CN(Cc1ccccc1)CC2)C1CCC1,-0.4,1,9.4,1.2,124.8,1.85
CCn1c(=O)c(C(=O)NC(C)c2ccccc2)c(O)c2ccccc21 (centres undefined),11.1,.,.,.,.,.
C/C(CC(=O)Nc1ccccc1F)=N\NC(=O)Cc1ccc(Cl)cc1,-20.5,1,6.1,-1.0,104.2,1.21
COc1ccc(-c2nc3ccccc3s2)cc1O,.,0.1,224.7*,91.2*,90.7,1.41
C/C(=C\C(=O)c1ccncc1)Nc1ccccc1O,-8.9,1,7.6,-0.2,98.4,6.04*
Fc1ccc(CSc2nc3ccccc3[nH]2)cc1,.,0.5,79.1,48.6,129.3*,4.79*
COC(=O)C(=O)Nc1nnc(COc2ccccc2)s1,.,1,-10.0,-3.6,97.4,0.98
CCc1ccc(C(=O)NC2CCCCC2)s1,0.6,0.7,123.7,34.1,140.7*,4.65*
CC(C)C(=O)Nc1ccc2nn(-c3ccccc3)nc2c1,-10.2,0.3,233.8*,69.0*,116.1,1.07
COc1ccc2nc(NC(=O)c3cnccn3)sc2c1,.,0.4,98.1,62.6*,121.0,3.29
Cc1ccc(C(=O)NCCSC(C)(C)C)cc1[N+](=O)[O-],-12.1,1,21.4,2.9,111.2,1.44
Fc1ccc(COc2cccc3cccnc23)cc1,-17.5,0.9,39.4,7.7,129.0*,1.96
O=C(Nc1ccc(S(=O)(=O)N2CCCCCC2)cc1)c1ccco1,.,1,25.7,-0.2,113.4,3.82*
c1ccc2[nH]c(-c3ccncc3)nc2c1,4.9,0.9,18.9,9.4,88.2,1.22
Cc1csc(NC(=O)c2ccc(S(C)(=O)=O)cc2)n1,-0.6,0.8,40.1,16.9,129.8*,2.44
Cc1ccc(C)c(NC(=S)c2nc3ccccc3s2)c1,10.6,0.9,19.1,7.2,104.0,1.44
CC(/C=N/N1CCN(c2ccccc2)CC1)=C\c1ccccc1,.,1,1.6,-3.5,101.8,1.62
N=C1C(c2nc3ccccc3s2)=C(O)CN1c1ccccc1,0.7,1,17.4,2.1,149.0*,1.61
SMILES,Pf gamet viab,FLuc act counter,APP 5'UTR act,FLuc inhib CS,STAT1 activator,NF-kB neuron act
CC(=O)Nc1cccc(-c2csc(Nc3ccccn3)n2)c1,.,0.7,184.4*,31.1,143.3*,5.38*
O=C1CN(c2nc(-c3cccnc3)nc3sc4c(c23)CCCC4)CCN1,-4.5,1,20.1,2.9,106.2,0.49
Cc1cc(C(=O)COC(=O)c2ccc(Br)o2)c(C)n1Cc1ccco1,15.6,0.5,55.8,49.9,115.2,1.1
O=C(c1ccccc1)c1cnc(-c2ccc(Cl)cc2)s1,16.0,0.6,122.8,36.4,116.1,6.62*
COc1cccc2cc(C(N)=O)oc12,-23.4,1,-32.2,-3.4,111.1,1.21
O=C(/C=C/c1ccc2c(c1)OCO2)Nc1nc2ccccc2s1,-8.2,0.8,156.3*,20.8,146.2*,1.14
Cc1ccc(C(=O)N(C)c2ccc(OCC(=O)N3c4ccc(C)cc4C4CN(C)CCC43)cc2)cc1 (centres undefined),.,0.1,26.9,87.9*,95.4,0.98
N#Cc1c(NC(=O)C2CCCO2)sc2c1CCCCCC2 (centres undefined),.,1,45.1,-0.5,107.4,1.54
Cc1ccc(-c2nc3ccccc3[nH]2)s1,.,0.4,113.9,60.7*,123.1,5.55*
CC(NC(=O)Cn1ncc(Cl)c(Cl)c1=O)C12CC3CC(CC(C3)C1)C2 (centres undefined),.,1,-96.2,-3.9,91.9,0.19
O=C(Nc1sc2c(c1C(=O)O)CCCCC2)c1cccs1,.,0.2,174.0*,83.7*,116.4,1.92
Cc1cccc(C(=O)NNC(=O)c2ccccc2Br)c1,13.3,.,.,.,.,.
Oc1ccc(N2CCN(C(=S)NCCc3ccccc3)CC2)cc1,.,1.1,-0.6,-5.0,86.7,4.74*
O=C(Nc1nnc(-c2ccco2)s1)C1CC1,-13.1,1,16.0,-0.4,125.4,1.99
O=C(NCCC1=CCCCC1)c1ccc(Cl)cc1,.,0.7,228.3*,32.9,98.8,5.55*
OCC[C@@H]1C[C@H](O)[C@@H](O)[C@]2(OCCc3ccccc32)O1,7.0,.,.,.,.,.
O=C(c1ccccc1)c1cnc(-c2ccccc2)s1,-15.7,0.5,156.8*,54.9*,130.0*,9.91*
O=C(Cc1ccccc1)N/N=C/c1ccccc1Cl,-8.0,1,28.6,0.9,106.5,1.14
COc1ccc2nc(NC(=O)c3cccc(-c4cc5ccccc5oc4=O)c3)sc2c1,49.0*,0.9,10.5,6.0,111.6,1.12
COc1ccc(-c2cn3cc(C)ccc3n2)cc1OC,10.7,0.1,183.6*,87.9*,133.5*,5.67*
CCCC(NC(=O)c1c(C)noc1C)C12CC3CC(CC(C3)C1)C2 (centres undefined),14.4,1.1,12.8,-6.4,98.4,0.93
Cn1c(-c2ccc(Br)o2)nc2cc(Br)ccc21,6.9,0.4,.,63.7*,138.3*,5.34*
COc1ccc(-n2c(C)cc(C(=O)CSc3ccc(NC(C)=O)cc3)c2C)cc1,7.1,1,7.3,1.4,106.4,1.33
O=C(/C=C/c1ccccc1)Nc1ccc2c(c1)OCCO2,-7.7,0.1,151.8*,94.0*,59.9,3.45*
Cc1cc(C(=O)Nc2nc3c(s2)CCCC3)cs1,.,0.3,119.2,69.7*,136.0*,6.38*
CCOc1ccccc1N(CC(=O)NC(C)(C)C)C(=O)Cn1nnc(-c2ccc(C)o2)n1,.,1,3.3,-1.3,99.6,0.93
COc1ccc(OC)c(N/C(C)=C/C(=O)c2ccncc2)c1,-2.2,.,.,.,.,.
Cc1cc2nc(-c3ccc(SCC(=O)N4CCc5ccccc54)nc3)[nH]c2cc1C,.,0.2,110.0,82.1*,139.1*,1.5
COc1ccc(-c2cn3cc(Br)cnc3n2)cc1,7.7,0.7,100.4,28.5,134.6*,2.17
CC(C(=O)Nc1ccccc1Oc1ccccc1)c1ccccc1 (centres undefined),60.2*,1,-2.4,-4.0,96.7,1.29

# Assay outcomes (PubChem)
